Experimental data published in publication PMC7919060 (ACS chemical neuroscience, 2020).
Counter-ions that a name gives are not always drawn. Like-named read-outs stand apart in the source and are kept apart here.

Key:
[1] = system: MDR1-MDCK cell monolayer; experiment: Permeability and efflux in MDR1-MDCK cell monolayer; format: in vitro ADME
[2] = Mouse pharmacokinetics, single IP dose 10 mg/kg; format: in vivo, CD-1 mice
[3] = system: brain GlcCer; conditions: normal mice, 60 mg/kg; cited from earlier work
[4] = Stability to mouse liver microsomes; format: in vitro ADME; conditions: CD-1, mouse, pH 7.4
How it was run: (§1)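 Test compound at 1 μM with 0.5 mg/mL liver microsomes (CD-1 mouse or human), 1.7 mM β-NADPH, 0.1 M phosphate pH 7.4, 3.3 mM MgCl₂, 37 °C, final DMSO <0.1%. Aliquots at 0–60 min (seven points) were quenched in cold acetonitrile with internal standard. Parent remaining was measured by LC-MS/MS. Half-life was taken from ln(remaining) versus time.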

[5] = Stability to human liver microsomes; format: in vitro ADME; conditions: pH 7.4
How it was run: as §1

[6] = system: P-glycoprotein (MDR1); experiment: Permeability and efflux in MDR1-MDCK cell monolayer; format: in vitro ADME; conditions: dog, MDCK-MDR1
[7] = format: in vivo, D409V/D409V mice of C57BL/6 background; conditions: both, C57BL/6 (Gba D409V/D409V), mouse, ip, 10 mg/kg
How it was run: (§2)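 Gba D409V/D409V mice (C57BL/6 background) received CBE 25 mg/kg IP daily for 14 days from postpartum day 15. Test compound (10 mg/kg qd IP, citrate-saline) or buffer alone was coadministered; 8–11 mixed-gender mice per group. Sacrifice was 2 h after final dose. Brain GlcCer and GlcSph were separated from galactosyl analogues and quantified by LC-MS/MS. Values were normalised to tissue weight (pmol/mg) relative to vehicle controls; Student's t test.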

[8] = system: brain GlcCer and GlcSph; format: in vivo, D409V/D409V mice of C57BL/6 background; conditions: CBE mice
How it was run: as §2

[9] = system: brain GlcCer; experiment: In vivo reduction of brain glucosylceramide in normal mice; conditions: normal C57BL/6 mice, IP
How it was run: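 Female or male C57BL/6 mice, 6–8 weeks old, on regular chow, given test compound or vehicle IP daily for 3 days. Injection volume was 1% of body weight. Two dose-response runs were done: 30, 10, 1 mg/kg and 1.0–0.03 mg/kg. Whole brain was homogenised in sucrose buffer, then chloroform/methanol extracted and subjected to alkaline methanolysis. Extract was normalised to 2 μmol phospholipid phosphate. GlcCer was quantified by HPTLC against standards.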

[10] = mouse, IP, 10 mg/kg, single dose

O=C(CC1Cc2ccccc2C1)N[C@H](CN1CCCC1)[C@H](O)c1ccc2c(c1)OCCO2 [Compound 2]
efflux ratio ([1]; MDR1-MDCK cell monolayer): 298 | Papp A-B ([1]; MDR1-MDCK cell permeability): 0.14 ×10⁻⁶ cm/s | Papp B-A ([1]; MDR1-MDCK cell permeability): 40.8 ×10⁻⁶ cm/s | brain AUC [2, 10]: 36 ng·h/g | cumulative B/P ratio (brain AUC/plasma AUC) [2, 10]: 0.11 | plasma AUC [2, 10]: 317 ng·h/mL | reduction in brain GlcCer [3]: 17%

CC(C)(NC(=O)O[C@@H]1CN2CCC1CC2)c1csc(-c2ccc(F)cc2)n1 [Compound 3, reference compound]
half-life at 1 μM [4]: > 60 min | half-life at 1 μM [5]: > 60 min | Papp A→B [6]: 0.58 ×10⁻⁶ cm/s | Papp B→A [6]: 49 ×10⁻⁶ cm/s | AUC ([2]; female, CD-1, mouse, plasma, ip, 10 mg/kg): 7160 ng·h/mL | brain AUC [2, 10]: 6188 ng·h/g | concentration at 2 h ([7]; brain): 493 ng/g | concentration at 2 h ([7]; spleen): 4570 ng/g | reduction in brain GlcCer ([8]; IP 10 mg/kg qd for 14 days): 26% | reduction in brain GlcSph ([8]; IP 10 mg/kg qd for 14 days): 35%

CCCCCCCC(=O)N[C@H](CN1CCCC1)[C@H](O)c1ccc2c(c1)OCCO2 [eliglustat, eliglustat tartrate, reference compound]
half-life at 1 μM [5]: 12.5 min | activity on brain glycosphingolipids in CBE mouse assay ([8]; IP 10 mg/kg qd for 14 days): inactive

O=C(CC1Cc2ccccc2C1)N[C@H](CN1CCCC1)[C@H](O)c1ccc(OC(F)(F)F)cc1 [Compound 17, 2-(2,3-Dihydro-1H-inden-2-yl)-N-((1R,2R)-1-hydroxy-3-(pyrrolidin-1-yl)-1-(4-(trifluoromethoxy)phenyl)propan-2-yl)acetamide]
half-life at 1 μM [4]: 37 min | Papp A→B [6]: 0.95 ×10⁻⁶ cm/s | Papp B→A [6]: 56.6 ×10⁻⁶ cm/s | brain AUC [2, 10]: 1046 ng·h/g | increase in overall brain exposure vs 2 ([2]; mouse, IP, 10 mg/kg, brain AUC relative to 2): ~30 fold | total brain exposure (AUC) as percentage of that of Genz-682452 ([2]; mouse, single 10 mg/kg IP dose): about 20% | reduction in brain GlcCer ([9]; 1 mg/kg for 3 days): about 34% | reduction in brain GlcCer (printed as negative change) ([9]; 30 mg/kg for 3 days): −41% | concentration at 2 h ([7]; brain): 134 ng/g | concentration at 2 h ([7]; spleen): 4880 ng/g | reduction in brain GlcCer ([8]; IP 10 mg/kg qd for 14 days): 19% | reduction in brain GlcSph ([8]; IP 10 mg/kg qd for 14 days): 39% | effect on brain levels of galactosylceramide and galactosylsphingosine ([8]; selectivity vs galactosylceramide synthase, data not shown): lack of effect
